Dyrk1A ADPGlo: blocks rat Dyrk1A kinase activity; Q63470; 0.43% of 310,000 active; ADP-Glo luminescence, NFATc1 peptide; inhibition, % at 12.5 µM; in the data active means inhibition above about 50%;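 further: plate controls were vehicle with enzyme for no effect and no enzyme for full effect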
STK33 kinase inh: inhibitors of human STK33 kinase. inhibition, % at 10 µM. 0.073% of 320,000 active. Q9BYT3. purified STK33, MBP phosphorylation, ADP-Glo luminescence. AID 2661;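 active means inhibition at or above 25%, using the most active replicate where run in duplicate; inactive means inhibition below 25%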
CDK5 inh: CDK5/p35 (human) kinase inhibition; Recombinant CDK5/p35, ADP-Glo luminescence, 60 min; inhibition, % at 10 µM; 0.01% of 330,000 active; Q00535+Q15078;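 active means highest replicate inhibition of at least 50% and at least 75% of replicates reaching 50%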;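 further: plate controls were DMSO neutral control for no effect and GW8510 at 10 µM for full effect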
Target sequence (Q00535 whole entry, looked up): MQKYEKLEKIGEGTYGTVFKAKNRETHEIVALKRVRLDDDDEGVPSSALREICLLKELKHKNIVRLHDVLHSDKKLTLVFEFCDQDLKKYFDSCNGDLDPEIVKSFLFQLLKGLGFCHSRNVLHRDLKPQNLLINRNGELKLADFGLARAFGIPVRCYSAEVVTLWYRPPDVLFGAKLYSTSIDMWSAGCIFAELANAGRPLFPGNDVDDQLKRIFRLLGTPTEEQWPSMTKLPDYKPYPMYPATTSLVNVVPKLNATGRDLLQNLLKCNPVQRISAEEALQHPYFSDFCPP
Target sequence (Q15078 whole entry, looked up): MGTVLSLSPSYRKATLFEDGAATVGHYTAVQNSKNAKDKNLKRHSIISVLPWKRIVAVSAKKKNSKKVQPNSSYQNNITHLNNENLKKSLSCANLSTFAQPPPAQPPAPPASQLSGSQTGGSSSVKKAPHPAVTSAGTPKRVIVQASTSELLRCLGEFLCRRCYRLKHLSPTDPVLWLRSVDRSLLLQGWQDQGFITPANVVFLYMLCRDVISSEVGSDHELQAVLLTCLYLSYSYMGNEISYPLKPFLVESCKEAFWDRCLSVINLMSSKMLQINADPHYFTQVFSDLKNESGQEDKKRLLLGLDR
GSK3A inh: inhibitors of human GSK-3 alpha kinase; P49840; ADP-Glo luminescence, 60 min; inhibition, % at 10 µM; 0.1% of 320,000 active;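 active means more than half of replicates show inhibition above 20%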;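 further: GST-tagged GSK-3 alpha with peptide substrate and 25 µM ATP; 0% = DMSO neutral wells and 100% = GW8510 positive control wells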
GSK3B inh: human GSK3beta kinase inhibition. P49841. GST-GSK3beta kinase, ADP-Glo luminescence, 60 min; hits give low values. activity score (negative = inhibition), % at 10 µM. 0.038% of 300,000 active;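 active means more than half of replicate wells score below -50%, meaning over 50% inhibition versus plate controls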;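 further: 0% = median DMSO wells and -100% = median GW8510 positive control wells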
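Test system – GST-tagged human GSK3beta kinase, cell-free · Incubation – 60 min enzyme reaction, room temperature · Signal – ADP-Glo luminescence · Also added – peptide substrate and ATP at 25 µM · Controls – DMSO neutral wells and GW8510 at 20 µM as positive · Buffer or medium – Tris/MgCl2 kinase buffer · Measure – Luminescence-derived activity versus plate DMSO and GW8510 wells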
ADP-Glo artifact: counter-screen for Dyrk1A inhibitors: ADP-Glo luciferase artifacts; shares compounds with Dyrk1A ADPGlo; ADP-Glo luciferase artifact assay, no Dyrk1A, luminescence; AC50, µM (doses to about 12 µM), for inactives: top-dose activity change, negative = inhibition; 1,300 tested, under 10 active;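 active means fitted half-maximal dose AC50 no more than ten times the top valid tested dose, with luminescence dropping as dose rises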
Active calls of the source: *; x = not tested or not shown. This is one part of a sample in which hits are shown more often than they occur.

SMILES	Dyrk1A ADPGlo	STK33 kinase inh	CDK5 inh	GSK3A inh	GSK3B inh	ADP-Glo artifact
COc1ccc(-n2c(C)nc3cc(C(=O)NCc4ccco4)ccc32)cc1	51.1*	0.9	-1.0	-1.3	0.1	11.3%
O=C(/C=C/c1ccccc1)Nc1cccc(C(=O)NC2CC2)c1	62.6*	x	0.3	x	x	8.1%
NS(=O)(=O)c1ccc(N=Nc2ccc(=O)[nH]c2O)cc1	-0.3	-1.8	3.2	54.6*	-33.1	x
COC(=O)c1nccc2c1[nH]c1ccccc12	65.8*	5.0	1.6	3.2	-2.5	9.2%
CCOC(=O)c1ccc2ncc(C(=O)OCC)c(Nc3ccc(N4CCOCC4)cc3)c2c1	65.2*	4.2	2.1	23.7	-15.6	6.3%
CC(C)S(=O)(=O)C1=NSC2=NC(=O)/C(=C\c3ccc(-c4cccc(C(=O)O)c4)o3)C(=N)N21	65.3*	x	-2.5	x	x	11.4%
COc1ccc2c(c1)-c1c(ssc1=S)C(C)(C)N2	31.6	1.5	2.0	1.3	-59.9*	x
COc1cccc(NC(=O)CN(C)C(=O)C(Sc2ccccc2)c2ccccc2)c1 (centres undefined)	4.5	x	1.0	x	x	x
CS(=O)(=O)c1ccc(-c2cn3cc(C(=O)O)ccc3n2)cc1	76.8*	8.1	1.3	-2.4	1.8	7.7%
O=C(CCc1ccccc1)Nc1ccc2ccccc2n1	8.4	0.2	1.5	0.4	0.6	x
Fc1ccc(C2Nc3cccc4cccc(c34)N2)cc1	52.5*	0.2	2.1	1.0	2.2	9.3%
CCN1CCN(Cc2ccc(NC(=O)c3ccc(C)c(NC(=O)c4csc(-c5ccncc5)n4)c3)cc2C(F)(F)F)CC1	68.2*	5.4	-2.9	0.9	-0.9	6.3%
O=C(CSCC(=O)Nc1nc(-c2ccc3c(c2)OCO3)cs1)Nc1nccs1	0.3	1.0	0.3	1.1	0.3	x
Cc1ccccc1Cn1c(-c2cncs2)nc2ccccc21	5.5	-2.2	-1.8	-0.6	-5.6	x
COc1ccc(C(=O)NC(=S)Nc2ccccc2F)cc1	-2.0	0.2	-2.6	-39.3	3.5	x
CC(C)c1nnc(NC(=O)Cn2nc(-c3ccc4c(c3)OCCO4)ccc2=O)s1	57.7*	-1.7	0.4	-1.6	0.6	6.7%
N#CC(C#N)=C1NC(N)=C(C#N)C(c2ccccc2)=C1C#N	65.5*	9.1	0.3	39.1	-30.8	8.0%
Cc1[nH]ccc2c1[nH]c1cc(=O)ccc12	93.1*	3.2	9.4	4.2	0.0	8.0%
CN(CCc1ccccc1)C(=O)c1ccc(NC(=O)Cc2ccc(NC(=O)C3CCN(C(=O)CCc4ccccc4)CC3)cc2)cc1	-4.5	x	-1.1	x	x	x
COc1cc(/C=C2\SC(=Nc3ccccc3)NC2=O)cc(Cl)c1O	51.5*	6.8	0.3	7.1	-4.2	10.2%
CN1CCN(c2nc(-c3ccccc3Cl)nc3ccccc23)CC1	8.2	-1.2	-1.1	4.5	-2.5	x
C=CCn1c(SCC(=O)Nc2nc3ccccc3s2)nc(O)c(CC)c1=O	51.1*	1.1	-1.2	-0.2	2.8	5.9%
O=C(Oc1ccc(Nc2ncnc3ccccc23)cc1)c1cccnc1	21.0	x	1.6	x	-0.2	x
CN(C)Cc1c(C(=O)N/N=C/c2cccs2)nnn1-c1nonc1N	6.5	-0.1	-2.0	6.1	-8.0	x
Nc1nonc1-n1nnc(C(=O)N/N=C/c2ccccc2)c1CN1CCc2ccccc21	-1.1	-0.4	10.4	-2.9	-0.1	x
SMILES	Dyrk1A ADPGlo	STK33 kinase inh	CDK5 inh	GSK3A inh	GSK3B inh	ADP-Glo artifact
CCCN(CCC)CCNC(=O)c1cc2c(=O)n(C)c3ccccc3c2n1C	70.0*	1.8	1.6	3.4	1.1	9.6%
Cc1ccc(-c2onc3ccc(C=O)cc23)cc1	13.2	2.1	2.9	11.0	-17.9	x
COc1ccc(CCNC(=O)c2noc(C)c2[N+](=O)[O-])cc1OC	-2.0	-0.3	-1.0	-0.2	-0.3	x
O=C(Cc1ccsc1)NNC(=O)c1ccccc1O	-4.9	-1.0	0.4	1.0	2.4	x
CCc1ccccc1NC(=O)C1CCCN(S(=O)(=O)c2ccc3c(c2)CC(C)N3C(C)=O)C1 (centres undefined)	56.4*	0.4	-0.2	0.2	-5.0	7.8%
c1cncc(-c2nc(NCCCn3ccnc3)c3ccccc3n2)c1	74.9*	11.7	-1.1	70.7*	-55.3*	9.2%
C#Cc1cccc(N2C(=O)C3C4C=CC(C3C2=O)C2C(=O)N(c3cccc(C#C)c3)C(=O)C42)c1 (centres undefined)	-2.4	x	-0.6	x	x	x
Cc1cc(C)n2nc(C(=O)N3CCCC(N4CCN(c5ccccc5C)CC4)C3)cc2n1 (centres undefined)	0.1	x	-1.2	x	0.5	x
Cc1ccc(N2CCN(c3ccc(NC(=O)CCC(=O)O)cc3)CC2)cc1	-2.0	0.3	-1.6	-0.5	-0.1	x
CCOc1ccc(CCNc2nc3ccccc3n3cnnc23)cc1OCC	6.4	-1.0	-0.1	-1.0	-0.6	x
O=C1Cc2cc(S(=O)(=O)N3CCN(c4cccc(Cl)c4)CC3)ccc2N1	-2.6	-1.4	-0.7	-2.6	-3.4	x
CCOC(=O)c1[nH]c2ccc(OC)cc2c1NC(=O)OC	-2.2	0.2	0.0	x	0.5	x
Cc1ccc(N=c2oc3cc(O)ccc3cc2C(N)=O)cc1	77.4*	10.3	0.9	25.9	-2.8	7.8%
CCOc1cccc(-c2c(C(=O)N/N=C/c3ccoc3)nnn2-c2nonc2N)c1	x	0.8	x	38.8	0.7	x
O=C(O)c1ccc(-n2cc(-c3cc4ccccc4oc3=O)[nH]c2=S)cc1	66.6*	x	5.7	x	x	9.2%
COc1ccc(OC)c(C2=Nn3c(nnc3-c3ccco3)SC2)c1	74.2*	-0.9	1.2	4.9	1.1	9.2%
CC(C)NS(=O)(=O)c1ccc(OCC(=O)N(C)Cc2ccccc2)cc1	83.2*	4.9	0.9	3.6	-0.2	5.4%
CCOC(=O)c1cnc2ccc(C(=O)OC)cc2c1Nc1ccc(C(=O)O)cc1	15.0	2.8	-0.7	14.2	0.3	x
COc1ccccc1/C=C/C(=O)Nc1cccc(C(C)=O)c1	4.6	3.9	-4.1	x	3.0	x
O=C1CCCC2=C1Sc1ccccc1N2	57.3*	5.6	-5.1	26.0	-22.7	7.7%
COc1ccc2c(c1)OC[C@H]1[C@H]2N2C(=O)CN(CC3CCCO3)C(=O)[C@@]2(C)[C@H]1c1ccccc1 (some centres undefined)	50.2*	-1.4	0.6	0.5	x	7.7%
O=C(O)/C=C/c1ccc2noc(-c3ccccc3)c2c1	69.7*	24.1	2.5	5.0	-1.1	10.7%
Cn1c(N)c(C(=O)COC(=O)COc2ccccc2Cl)c(=O)n(C)c1=O	9.5	x	-0.4	x	x	x
COc1cccc(Nc2nc(NCCO)c3ccccc3n2)c1	52.3*	7.3	0.7	x	-0.9	1.7%
O=C1NC(=O)C2(Br)Nc3ccc(Br)cc3C(=O)C2N1 (centres undefined)	0.9	x	1.3	x	x	x
Clc1cnc(N/N=C/c2cccs2)c(Cl)c1	4.1	1.0	-0.5	0.1	3.5	x
S=c1[nH]c2ccccc2n1CCc1ccncc1	29.9	x	0.0	x	x	x
CCCCNC(=O)c1cn(CC)c2ccc(S(=O)(=O)N3CCCCCC3)cc2c1=O	-4.9	-0.3	-1.9	0.2	-0.7	x

Assay outcomes from PubChem BioAssay.
